Experimental data gathered from unrelated publications.
Compare with care: the assays were run in different laboratories.
Target: Myosin-IIIb (MYO3B, Homo sapiens, UniProt Q8WXR4)
One construct used (Q8WXR4 1-1341): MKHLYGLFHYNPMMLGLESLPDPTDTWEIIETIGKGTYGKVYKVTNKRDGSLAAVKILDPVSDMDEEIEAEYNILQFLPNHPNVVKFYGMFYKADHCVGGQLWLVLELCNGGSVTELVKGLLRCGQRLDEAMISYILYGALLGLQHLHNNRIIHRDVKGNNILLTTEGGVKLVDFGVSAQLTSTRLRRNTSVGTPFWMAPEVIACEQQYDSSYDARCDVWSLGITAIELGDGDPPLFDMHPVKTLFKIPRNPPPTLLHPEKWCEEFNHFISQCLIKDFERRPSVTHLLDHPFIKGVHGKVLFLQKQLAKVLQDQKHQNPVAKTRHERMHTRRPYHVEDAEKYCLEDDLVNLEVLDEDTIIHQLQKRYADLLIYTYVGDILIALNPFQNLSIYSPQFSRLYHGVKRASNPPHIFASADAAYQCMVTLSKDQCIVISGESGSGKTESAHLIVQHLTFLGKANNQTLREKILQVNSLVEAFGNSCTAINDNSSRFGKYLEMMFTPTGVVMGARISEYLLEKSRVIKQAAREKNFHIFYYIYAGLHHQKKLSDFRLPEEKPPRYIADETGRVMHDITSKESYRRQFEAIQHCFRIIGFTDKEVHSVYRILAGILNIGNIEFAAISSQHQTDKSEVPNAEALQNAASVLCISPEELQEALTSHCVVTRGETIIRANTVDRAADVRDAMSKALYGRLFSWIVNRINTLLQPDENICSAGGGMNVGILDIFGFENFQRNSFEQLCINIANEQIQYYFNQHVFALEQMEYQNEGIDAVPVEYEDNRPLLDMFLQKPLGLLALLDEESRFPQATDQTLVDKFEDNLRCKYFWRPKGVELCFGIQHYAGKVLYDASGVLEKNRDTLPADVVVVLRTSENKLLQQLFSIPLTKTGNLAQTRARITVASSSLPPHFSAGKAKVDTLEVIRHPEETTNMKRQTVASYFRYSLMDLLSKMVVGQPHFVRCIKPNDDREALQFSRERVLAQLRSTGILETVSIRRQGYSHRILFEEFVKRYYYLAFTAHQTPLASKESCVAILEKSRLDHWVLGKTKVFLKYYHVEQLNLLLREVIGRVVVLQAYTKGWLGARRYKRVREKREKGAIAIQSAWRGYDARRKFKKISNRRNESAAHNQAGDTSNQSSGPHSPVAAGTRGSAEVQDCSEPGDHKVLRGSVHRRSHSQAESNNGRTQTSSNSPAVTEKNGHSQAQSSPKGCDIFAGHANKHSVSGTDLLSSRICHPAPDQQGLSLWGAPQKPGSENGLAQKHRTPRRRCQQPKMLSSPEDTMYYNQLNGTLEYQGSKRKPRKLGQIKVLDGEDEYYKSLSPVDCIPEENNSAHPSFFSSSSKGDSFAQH

O=C(Nc1c[nH]nc1C(=O)NC1CCNCC1)c1cc(F)cc(F)c1 — remaining binding (binding, competition with immobilised ligand; 1 µM): 100%
CCC(=O)N[C@H]1CC[C@@H](C(=O)N(C)c2ccc(-c3nc4ccccc4o3)cc2)C1 — remaining binding (cell-free assay, competition with immobilised ligand; 1 µM): 98%
CN(CCCC(F)(F)F)c1nccc(-c2cnn3ncccc23)n1 — remaining binding (binding; 1 µM): 92%
CS(=O)(=O)c1cc(C2(NC(=O)c3cncc4c3cnn4-c3ccc(F)cc3)CC2)ccn1 — remaining binding (cell-free assay, competition with immobilised ligand; 1 µM): 100%
CN(C)c1nccc(-c2cnn3ncccc23)n1 — remaining binding (binding; 1 µM): 100%
FC(F)(F)Oc1cccc(-c2cnc3ccc(-c4ccncc4)nn23)c1 — remaining binding (cell-free assay, competition with immobilised ligand; 5 µM): 100%
COc1ncc2cc3ccccc3nc2c1C#N — remaining binding (binding, competition with immobilised ligand; 5 µM): 96%
C[C@H]1CCN(c2nccc(-c3cnn4ncccc34)n2)C1 — remaining binding (binding; 1 µM): 100%
O=C(c1ccc(Nc2ncc(Cl)c(-c3cc4ccccc4s3)n2)cc1)N1CCC(N2CCCC2)CC1 — remaining binding (binding, competition with immobilised ligand; 1 µM): 100%
CC1CCCN1c1nccc(-c2cnn3ncccc23)n1 (stereo not drawn) — remaining binding (binding; 1 µM): 100%
Cc1nc(N2CC[C@@H](O)C2)ncc1-c1cc(C(F)(F)F)cc2[nH]ncc12 — remaining binding (binding, competition with immobilised ligand; 1 µM): 93%
COc1cnc(Nc2cccc(S(N)(=O)=O)c2)nc1N1CCN(c2ccccc2)C(=O)C1 — remaining binding (binding, competition with immobilised ligand; 1 µM): 94%
O=C(c1ccc(Nc2nccc(-c3cc4ccccc4s3)n2)cc1)N1CCC(N2CCCC2)CC1 — remaining binding (binding, competition with immobilised ligand; 1 µM): 100%
CN(c1nccc(-c2cnn3ncccc23)n1)C1CC1 — remaining binding (binding; 1 µM): 83%
Cc1cnc(Nc2ccc(C(=O)N3CCC(N4CCCC4)CC3)cc2)nc1-c1cc2ccccc2s1 — remaining binding (binding, competition with immobilised ligand; 1 µM): 100%
FC(F)(F)c1ccc2c(c1)nc(-c1cccnc1)n2C1CC1 — remaining binding (cell-free assay, competition with immobilised ligand; 1 µM): 67%
C=CC(=O)N1CCC(C(=O)NCC(=O)N2CCN(c3nc(-c4cnc(N)nc4C(F)F)nc(N4CCOCC4)n3)CC2)CC1 — remaining binding (binding, competition with immobilised ligand; 1 µM): 96%
C[C@@H](c1cccc(C#N)c1)n1cc(Cl)cc(C(N)=O)c1=N — remaining binding (binding, competition with immobilised ligand; 1 µM): 100%
Nc1ncc2c(n1)-c1c([nH]c3ccc(C#CC4CC4)cc13)CCCC2 — remaining binding (binding, competition with immobilised ligand; 1 µM): 75%
CN(C)c1ncc(F)c(-c2cnn3ncccc23)n1 — remaining binding (binding; 1 µM): 100%
CNCc1ccccc1-c1csc([C@@H](C)Nc2nc(C)nc3cc(OC)c(OC)cc23)c1 — remaining binding (cell-free assay, competition with immobilised ligand; 1 µM): 47%
